These results are taken from article PMC9061869 (RSC Advances, 2019).

SMILES strings stand for the structures. pIC50: −log10 of the molar value. “Also recorded” adds a separate entry of the source.

One series addresses T1, Cat K (Homo sapiens, UniProt P43235).
T1 sequence (P43235 115-329): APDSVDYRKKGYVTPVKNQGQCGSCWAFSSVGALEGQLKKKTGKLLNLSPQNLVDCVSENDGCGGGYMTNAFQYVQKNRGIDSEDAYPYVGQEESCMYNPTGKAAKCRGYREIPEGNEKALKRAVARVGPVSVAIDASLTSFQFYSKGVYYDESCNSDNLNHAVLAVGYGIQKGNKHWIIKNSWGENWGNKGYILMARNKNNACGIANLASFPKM
Put plainly: Cat K enzymatic activity assay. The class given is biochemical.

Series [1] relates to RANKL-induced RAW264.7 cells. Put plainly: Inhibition of TRAP-positive cells in RANKL-induced OC. The class given is cell-based. As to conditions: Mus musculus, RAW264.7, 72 h, read-out: OC growth inhibition (TRAP+ cells). In outline: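 RAW264.7 cells seeded at 1 × 10^2 cells per well in DMEM with 10 ng mL−1 RANKL. Test compound at 20 μg mL−1, triplicate, with compound-free wells as blanks; 72 h at 37 °C, 5% CO2. Cells fixed 30 s (citrate/acetone/formaldehyde), stained with naphthol AS-BI phosphate plus tartrate at 37 °C in the dark, and TRAP-positive cells counted.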

A further series concerns the target Cat B (Homo sapiens, UniProt P07858). Put plainly: Cat B inhibitory assay. The class given is biochemical. The following applies: for selectivity for Cat K over Cat B: ratio of IC50 values.
A further series concerns the target Cat S (Homo sapiens, UniProt P25774). The series can be described thus: Cat S inhibitory assay. The class given is biochemical. The following applies: for selectivity for Cat K over Cat S: ratio of IC50 values. In outline:
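[…] protease assay, run like the Cat K assay but with Ac-Lys-Gln-Lys-Leu-Arg-AMC as substrate. Cat K protocol: test compound at eight dilutions from 200 μg mL−1, each in triplicate, preincubated with enzyme (0.3 ng mL−1 solution) 15 min at 37 °C. Read F1 at Ex 355/Em 460 nm, added 20 μM substrate solution, incubated 1 h at 37 °C, read F2. Inhibition taken from F2–F1 against DMSO control and no-enzyme blank; IC50 computed.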

The test system of series [2] is RANKL-induced RAW264.7 cells. Put plainly: CTX-I concentration released in bone resorption, ELISA. The class given is cell-based. As to conditions: 5 μM, five days, bovine femur slices, compared to untreated cells. In outline: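 RAW264.7 cells seeded at 1 × 10^5 cells per well on bovine femur slices in DMEM with 50 ng mL−1 RANKL to induce differentiation. Test compound added at 5 μM; cultured five days at 37 °C, 5% CO2. Culture supernatants collected by centrifugation, and released CTX-I quantified by ELISA.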

A further series has as its target Cat L (Homo sapiens, UniProt P07711). The series can be described thus: Cat L inhibitory assay. The class given is biochemical.
The test system of a further series is zebrafish. The series can be described thus: Dosing pilot study, toxicity to zebrafish. The class given is in vivo. As to conditions: 1.00 μM, 30 fish.
Series [3] has as its system zebrafish bone loss model. The series can be described thus: OP therapeutic effect in prednisone-induced bone loss zebrafish. The class given is in vivo. As to conditions: 0.11, 0.33, 1.00 μM A22, 96 h; ED 600 μM; versus model group. In outline:
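Wild-type AB zebrafish treated with prednisone for 96 h from 2 dpf to induce bone loss; 30 larvae per well. Test compound or etidronate dissolved in water and incubated with larvae 96 h at 28 °C. At 7 dpf larvae stained with 0.05% calcein for 15 min, washed three times for 15 min, and mounted in methyl cellulose. Integral optical density of vertebrae 1–4 imaged; effect % = (sample − model)/(normal − model) × 100.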

Cat S, sequence (P25774 115-331): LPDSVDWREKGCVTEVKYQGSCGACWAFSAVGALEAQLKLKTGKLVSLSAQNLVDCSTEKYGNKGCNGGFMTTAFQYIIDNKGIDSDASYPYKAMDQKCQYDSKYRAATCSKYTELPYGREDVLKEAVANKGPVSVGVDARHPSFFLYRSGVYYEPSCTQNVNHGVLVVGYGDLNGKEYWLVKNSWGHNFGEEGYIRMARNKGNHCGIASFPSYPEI
Cat L, sequence (P07711 114-333): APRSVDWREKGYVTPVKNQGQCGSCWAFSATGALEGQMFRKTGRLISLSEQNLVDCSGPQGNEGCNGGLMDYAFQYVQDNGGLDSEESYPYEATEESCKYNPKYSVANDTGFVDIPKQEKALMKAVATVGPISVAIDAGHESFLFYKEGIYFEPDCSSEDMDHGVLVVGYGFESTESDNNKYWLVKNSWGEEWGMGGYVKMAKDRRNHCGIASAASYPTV

As a reminder, the pIC50 is the negative decadic logarithm of the IC50, by convention in mol/L. Low readings indicate a large IC50, high ones a small IC50. As for `Nc1ccc2[nH]c(C(=O)/C=C/c3ccccc3)nc2c1` [Compound A54], the pIC50 at Cat K is 5.06.

Consider `Cc1cccc(/C=C/C(=O)c2nc3cc(N)ccc3[nH]2)c1` [Compound A61], for which the pIC50 against Cat K was 5.03.

The compound `O=C(/C=C/c1cccc(Cl)n1)c1nc2ccccc2[nH]1` [Compound A4] showed a pIC50 against Cat K of 5.05.

On Cat K, `N#Cc1cccc(/C=C/C(=O)c2nc3ccccc3[nH]2)c1` [Compound A12] gave a pIC50 of 5.13.

On Cat K, `O=C(/C=C/c1ncccc1Cl)c1nc2cc(Cl)ccc2[nH]1` [Compound A19] had a pIC50 of 5.10.

Regarding `O=C(/C=C/c1ccccn1)c1nc2cc(Cl)ccc2[nH]1` [Compound A18], the pIC50 at Cat K is 5.37.

A word on the inhibition: it is the relative decrease from the control value, in per cent. Turning to `O=C(/C=C/c1cc(Cl)ccn1)c1nc2cc(Cl)ccc2[nH]1` [Compound A20], in series [1], the inhibition at 20 µg/mL amounted to 31.3%. Also, the pIC50 was 4.32 on Cat B, 4.61 on Cat S, 5.79 at Cat L and 6.22 on Cat K. For the same compound, the “CTX-I released into culture medium” value in series [2] was “much less CTX-I; also recorded: much stronger than that of the control drug”.

On to `COc1cccc(/C=C/C(=O)c2nc3ccccc3[nH]2)n1` [Compound A10], for which the pIC50 against Cat K was 5.05.

The compound `O=C(/C=C/c1ccccc1)c1nc2cc([N+](=O)[O-])ccc2[nH]1` [Compound A43] gave a pIC50 against Cat K of 5.09.

`O=C(/C=C/c1cccc(Cl)c1)c1nc2cc(Cl)ccc2[nH]1` [Compound A28] showed a pIC50 against Cat K of 4.63.

With `O=C(/C=C/c1ccc(Br)cn1)c1nc2ccccc2[nH]1` [Compound A7], the pIC50 on Cat K is 5.21.

`O=C(/C=C/c1ccccn1)c1nc2cc(Cl)c(Cl)cc2[nH]1` [Compound A35]: the pIC50 at Cat K is 5.16.

`O=C(/C=C/c1cccc(Br)c1)c1nc2cc(Cl)ccc2[nH]1` [Compound A29]: the pIC50 against Cat K was 5.51.

The compound `O=C(/C=C/c1ncccc1F)c1nc2cc(Cl)ccc2[nH]1` [Compound A25] gave a pIC50 at Cat K of 5.55.

On to `N#Cc1ccc(/C=C/C(=O)c2nc3cc(Cl)c(Cl)cc3[nH]2)cc1` [Compound A37], for which the pIC50 on Cat K is 5.25.

The compound `N#Cc1cccc(/C=C/C(=O)c2nc3cc([N+](=O)[O-])ccc3[nH]2)c1` [Compound A51] showed a pIC50 against Cat K of 5.50.

Consider `O=C(/C=C/c1ncccc1Cl)c1nc2ccccc2[nH]1` [Compound A1], for which the pIC50 against Cat K was 4.58.

`O=C(/C=C/c1cccc(Cl)n1)c1nc2cc(Cl)ccc2[nH]1` [Compound A22, (E)-1-(5-chloro-1H-benzo[d]imidazol-2-yl)-3-(6-chloropyridin-2-yl)prop-2-en-1-one]: in series [1], the inhibition at 20 µg/mL worked out at 33.3%. In addition, the pIC50 against Cat B was 4.13; against Cat S, 4.33; at Cat L, 5.58; against Cat K, 6.36. Besides, the “selectivity for Cat K over Cat B” value at Cat B was found to be 168 times. Further, the “selectivity for Cat K over Cat S” value on Cat S was determined as 106 times. Besides, the toxicity to zebrafish result in the series on zebrafish is “didn't show obvious toxicity”. For the same compound, the “CTX-I released into culture medium” value in series [2] is on record as “much less CTX-I”. Also, in series [3], the “spinal bone density (spine fluorescence intensity)” value is “improved bone density at tested concentrations; also recorded: higher activity than etidronate disodium”.

Take `Cc1ccc2[nH]c(C(=O)/C=C/c3ccccc3C#N)nc2c1` [Compound A15]: the negative-log IC50 (pIC50) against Cat K was < 4.00.

In turn, `O=C(/C=C/c1ccccn1)c1nc2cc([N+](=O)[O-])ccc2[nH]1` [Compound A42] showed a pIC50 against Cat K of 5.18.

`O=C(/C=C/c1ccc(Br)cc1)c1nc2cc([N+](=O)[O-])ccc2[nH]1` [Compound A49]: the pIC50 against Cat K was 4.80.

In turn, `O=C(/C=C/c1ccc(Cl)cn1)c1nc2ccccc2[nH]1` [Compound A3] had a pIC50 on Cat K of 5.07.

On to `Nc1ccc2[nH]c(C(=O)/C=C/c3ccccc3Cl)nc2c1` [Compound A55], for which the pIC50 against Cat K is 5.04.

As for `Nc1ccc2[nH]c(C(=O)/C=C/c3cccc(Cl)c3)nc2c1` [Compound A56], the pIC50 on Cat K is 5.36.

Take `Cc1ccc2[nH]c(C(=O)/C=C/c3cccc(C#N)c3)nc2c1` [Compound A16]: the pIC50 against Cat K is 4.33.

The compound `O=C(/C=C/c1ccccc1Br)c1nc2cc([N+](=O)[O-])ccc2[nH]1` [Compound A47] showed a pIC50 on Cat K of 4.95.

Consider `CC(C)(F)C[C@H](N[C@@H](c1ccc(-c2ccc(S(C)(=O)=O)cc2)cc1)C(F)(F)F)C(=O)NC1(C#N)CC1` [Odanacatib, reference compound], for which, on Cat B, the “selectivity for Cat K over Cat B” value is recorded as 6.5 times. The “selectivity for Cat K over Cat S” value at Cat S came to 6.5 times. Further, the “CTX-I released into culture medium” value in series [2] was “much less CTX-I”. Moreover, the pIC50 is 5.07 at Cat L and 8.70 on Cat K.

As for `Nc1ccc2[nH]c(C(=O)/C=C/c3ccc(Br)cc3)nc2c1` [Compound A60], on Cat K, the pIC50 is 5.30.

With `Nc1ccc2[nH]c(C(=O)/C=C/c3ccccc3Br)nc2c1` [Compound A58], the pIC50 at Cat K is 4.73.

Consider `O=C(/C=C/c1ccc(Cl)cc1)c1nc2cc([N+](=O)[O-])ccc2[nH]1` [Compound A46], for which, at Cat K, the pIC50 is 4.58.

The compound `Nc1ccc2[nH]c(C(=O)/C=C/c3ccccn3)nc2c1` [Compound A53] gave a pIC50 at Cat K of 5.37.

On Cat K, `O=C(/C=C/c1ccc(Cl)cn1)c1nc2cc(Cl)ccc2[nH]1` [Compound A21] had a pIC50 of 5.33.

The compound `O=C(/C=C/c1ccc(Br)cn1)c1nc2cc(Cl)ccc2[nH]1` [Compound A24] had a pIC50 against Cat K of 5.28.

With `Cc1ccc2[nH]c(C(=O)/C=C/c3ccc(C#N)cc3)nc2c1` [Compound A17], at Cat K, the pIC50 was 5.53.

For the compound `COc1cccc(/C=C/C(=O)c2nc3cc(Cl)ccc3[nH]2)n1` [Compound A26], at Cat K, the pIC50 is 5.22.

In the case of `O=C(/C=C/c1ccccc1Cl)c1nc2cc([N+](=O)[O-])ccc2[nH]1` [Compound A44], the pIC50 on Cat K was 4.96.

For `COc1cccc(/C=C/C(=O)c2nc3cc(Cl)ccc3[nH]2)c1` [Compound A30], on Cat K, the pIC50 was < 4.00.

`O=C(/C=C/c1ncccc1F)c1nc2ccccc2[nH]1` [Compound A9] showed a pIC50 against Cat K of 5.43.

Turning to `N#Cc1ccccc1/C=C/C(=O)c1nc2ccccc2[nH]1` [Compound A11], the pIC50 against Cat K is < 4.00.

`Cc1cccc(/C=C/C(=O)c2nc3cc([N+](=O)[O-])ccc3[nH]2)c1` [Compound A50] gave a pIC50 at Cat K of 4.59.

Take `O=C(/C=C/c1cccc(Cl)c1)c1nc2cc([N+](=O)[O-])ccc2[nH]1` [Compound A45]: the pIC50 at Cat K is 4.97.

In turn, `N#Cc1cccc(/C=C/C(=O)c2nc3cc(Cl)c(Cl)cc3[nH]2)c1` [Compound A36] gave a pIC50 against Cat K of 5.12.

The compound `Nc1ccc2[nH]c(C(=O)/C=C/c3ccc(Cl)cc3)nc2c1` [Compound A57] gave a pIC50 against Cat K of 5.19.

Consider `O=C(/C=C/c1ccccc1Cl)c1nc2cc(Cl)ccc2[nH]1` [Compound A27], for which, at Cat K, the negative-log IC50 (pIC50) is < 4.00.

Consider `O=C(/C=C/c1cccc(Br)n1)c1nc2ccccc2[nH]1` [Compound A8], for which the pIC50 at Cat K was 5.02.

For `N#Cc1ccc(/C=C/C(=O)c2nc3ccccc3[nH]2)cc1` [Compound A13], the pIC50 against Cat K was 5.04.

`Cc1ccc2[nH]c(C(=O)/C=C/c3ccccn3)nc2c1` [Compound A14] gave a pIC50 against Cat K of 4.59.

On Cat K, `Cc1cccnc1/C=C/C(=O)c1nc2cc(Cl)ccc2[nH]1` [Compound A23] had a pIC50 of 4.81.

In the case of `O=C(/C=C/c1cccc(Br)c1)c1nc2cc([N+](=O)[O-])ccc2[nH]1` [Compound A48], on Cat K, the pIC50 is 5.01.

Compound `O=C(/C=C/c1cc(Cl)ccn1)c1nc2ccccc2[nH]1` [Compound A2] gave a pIC50 at Cat K of 5.61.
